Test results: ChEMBL document CHEMBL3627646, “Synthesis and biological activity of amino acid derivatives of avarone and its model compound” (Bioorg Med Chem, 2015)
Converted amounts (≈) assume the structure as drawn.

Columns and labels:
HeLa = assay: Cytotoxicity against human HeLa cells assessed as cell survival after 72 hrs by MTT assay; assay type: functional, cell-based
Summary of the method: (§1)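 Cells seeded (HeLa 2000, MDA-MB-453 3000, others 5000 per well), treated 24 h later (K562 after 2 h). Five double-diluted final concentrations, 200–12.5 μM, from 10 mM DMSO stocks, in RPMI-1640 with 10% FBS, pH 7.2, 72 h. MTT 4 h at 37 °C, SDS added, A570 read next day. Survival relative to medium control; IC50 from survival curves; triplicate; cisplatin positive control.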

A549 = assay: Cytotoxicity against human A549 cells assessed as cell survival after 72 hrs by MTT assay; assay type: functional, cell-based; settings: A549, 72 h; summary of the method: as §1
[1] = Cytotoxicity against human Fem-X cells assessed as cell survival after 72 hrs by MTT assay; assay type: functional, cell-based; summary of the method: as §1
K562 = assay: Cytotoxicity against human K562 cells assessed as cell survival after 72 hrs by MTT assay; assay type: functional, cell-based; settings: K562, 72 h; summary of the method: as §1
MDA-MB-453 = assay: Cytotoxicity against human MDA-MB-453 cells assessed as cell survival after 72 hrs by MTT assay; assay type: functional, cell-based; settings: MDA-MB-453, 72 h; summary of the method: as §1
MRC5 = assay: Cytotoxicity against human MRC5 cells assessed as cell survival after 72 hrs by MTT assay; assay type: cell-based; settings: MRC5, 72 h; summary of the method: as §1
Staphylococcus aureus = assay: Antibacterial activity against Staphylococcus aureus ATCC 6538 after 24 hrs by microbroth double dilution method; assay type: functional; settings: ATCC 6538, 24 h
Summary of the method: (§2)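 Microbroth double dilution in Mueller Hinton broth; compound stock 10 mg/mL in DMSO serially halved across rows. Wells inoculated with 10 μL culture at 10^6 cells/mL, incubated 37 °C for 24 h. Amikacin row as positive control, DMSO row as negative control. MIC taken as lowest concentration inhibiting bacterial growth.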

Kocuria rhizophila = assay: Antibacterial activity against Kocuria rhizophila ATCC 9341 after 24 hrs by microbroth double dilution method; assay type: functional; settings: ATCC 9341, 24 h; summary of the method: as §2
Bacillus subtilis = assay: Antibacterial activity against Bacillus subtilis ATCC 6633 after 24 hrs by microbroth double dilution method; assay type: functional; settings: ATCC 6633, 24 h; summary of the method: as §2
Micrococcus luteus = assay: Antibacterial activity against Micrococcus luteus ATCC 4698 after 24 hrs by microbroth double dilution method; assay type: functional; settings: ATCC 4698, 24 h; summary of the method: as §2
Micrococcus flavus = assay: Antibacterial activity against Micrococcus flavus ATCC 10240 after 24 hrs by microbroth double dilution method; assay type: functional; settings: ATCC 10240, 24 h; summary of the method: as §2
Clostridium sporogenes = assay: Antibacterial activity against Clostridium sporogenes ATCC 19404 after 24 hrs by microbroth double dilution method; assay type: functional; settings: ATCC 19404, 24 h; summary of the method: as §2
Escherichia coli = assay: Antibacterial activity against Escherichia coli ATCC 25922 after 24 hrs by microbroth double dilution method; assay type: functional; settings: ATCC 25922, 24 h; summary of the method: as §2
Proteus hauseri = assay: Antibacterial activity against Proteus hauseri ATCC 13315 after 24 hrs by microbroth double dilution method; assay type: functional; settings: ATCC 13315, 24 h; summary of the method: as §2
Salmonella enterica = assay: Antibacterial activity against Salmonella enterica ATCC 13076 after 24 hrs by microbroth double dilution method; assay type: functional; settings: ATCC 13076, 24 h; summary of the method: as §2
Pseudomonas aeruginosa = assay: Antibacterial activity against Pseudomonas aeruginosa ATCC 9027 after 24 hrs by microbroth double dilution method; assay type: functional; settings: ATCC 9027, 24 h; summary of the method: as §2
Candida albicans = assay: Antifungal activity against Candida albicans ATCC 10231 after 24 hrs by microbroth double dilution method; assay type: functional; settings: ATCC 10231, 24 h
Saccharomyces cerevisiae = assay: Antifungal activity against Saccharomyces cerevisiae ATCC 9763 after 24 hrs by microbroth double dilution method; assay type: functional; settings: ATCC 9763, 24 h
Aspergillus brasiliensis = assay: Antifungal activity against Aspergillus brasiliensis ATCC 16404 after 24 hrs by microbroth double dilution method; assay type: functional; settings: ATCC 16404, 24 h
Artemia salina = assay: Cytotoxicity in Brine shrimp assessed as nauplii mortality after 24 hrs; assay type: organism-based; settings: in vivo
Summary of the method: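 Artemia salina eggs hatched in aerated tap water with dried yeast at 18–20 °C under illumination for 48 h, and freshly hatched nauplii were used. Compounds in DMSO (0.01–1 mg) were added to 950 µL artificial seawater containing 10–20 nauplii, with 5% final DMSO. After 24 h under illumination at room temperature, dead and surviving nauplii were counted and statistically analysed.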

Row | SMILES | IC50 (HeLa) [µM] | IC50 (A549) [µM] | IC50 [1] [µM] | IC50 (K562) [µM] | IC50 (MDA-MB-453) [µM] | IC50 (MRC5) [µM] | MIC (Staphylococcus aureus) [µM] | MIC (Kocuria rhizophila) [µM] | MIC (Bacillus subtilis) [µM] | MIC (Micrococcus luteus) [µM] | MIC (Micrococcus flavus) [µM] | MIC (Clostridium sporogenes) [µM] | MIC (Escherichia coli) [µM] | MIC (Proteus hauseri) [µM] | MIC (Salmonella enterica) [µM] | MIC (Pseudomonas aeruginosa) [µM] | MIC (Candida albicans) [µM] | MIC (Saccharomyces cerevisiae) [µM] | MIC (Aspergillus brasiliensis) [µM] | LC50 (Artemia salina) [ppm]
1 | CC(C)(C)C1=CC(=O)C=C(N[C@@H](Cc2ccccc2)C(=O)O)C1=O | 66.3 | 164 | 67.3 | 82.3 | 68 | > 200 | 480 (≈ 157 µg/mL) | 1910 (≈ 626 µg/mL) | 1910 (≈ 626 µg/mL) | 480 (≈ 157 µg/mL) | 1910 (≈ 626 µg/mL) | 1910 (≈ 626 µg/mL) | 480 (≈ 157 µg/mL) | 1910 (≈ 626 µg/mL) | 1910 (≈ 626 µg/mL) | 1910 (≈ 626 µg/mL) | 480 (≈ 157 µg/mL) | 119 (≈ 39 µg/mL) | 957 (≈ 313 µg/mL) | 196.8
2 | NCC[C@H](O)C(=O)N[C@@H]1C[C@H](N)[C@@H](O[C@H]2O[C@H](CN)[C@@H](O)[C@H](O)[C@H]2O)[C@H](O)[C@H]1O[C@H]1O[C@H](CO)[C@@H](O)[C@H](N)[C@H]1O [AMIKACIN] | – | – | – | – | – | – | 18.8 (≈ 11 µg/mL) | 3.42 (≈ 2 µg/mL) | 71.7 (≈ 42 µg/mL) | 13.7 (≈ 7.99 µg/mL) | 3.42 (≈ 2 µg/mL) | 25.6 (≈ 15 µg/mL) | 8.54 (≈ 5 µg/mL) | 11.9 (≈ 7 µg/mL) | 13.7 (≈ 8 µg/mL) | 85.4 (≈ 50 µg/mL) | – | – | – | –
3 | CC(C)[C@@H](NC1=CC(=O)C=C(C(C)(C)C)C1=O)C(=O)O | 96.5 | 154 | 24.6 | 57.8 | 133 | > 200 | 1120 (≈ 313 µg/mL) | 4480 (≈ 1250 µg/mL) | 2240 (≈ 626 µg/mL) | 1120 (≈ 313 µg/mL) | 2240 (≈ 626 µg/mL) | 2240 (≈ 626 µg/mL) | 1120 (≈ 313 µg/mL) | 4480 (≈ 1250 µg/mL) | 4480 (≈ 1250 µg/mL) | 2240 (≈ 626 µg/mL) | 563 (≈ 157 µg/mL) | 563 (≈ 157 µg/mL) | 2240 (≈ 626 µg/mL) | 574.9
4 | CC(C)(C)C1=CC(=O)C=C(N[C@@H](Cc2c[nH]c3ccccc23)C(=O)O)C1=O | 106 | 198 | 34.7 | 25 | 120 | > 200 | 855 (≈ 313 µg/mL) | 1710 (≈ 626 µg/mL) | 1710 (≈ 626 µg/mL) | 1710 (≈ 626 µg/mL) | 1710 (≈ 626 µg/mL) | 1710 (≈ 626 µg/mL) | 1710 (≈ 626 µg/mL) | 1710 (≈ 626 µg/mL) | 1710 (≈ 626 µg/mL) | 1710 (≈ 626 µg/mL) | 213 (≈ 78.1 µg/mL) | 213 (≈ 78.1 µg/mL) | 1410 (≈ 516 µg/mL) | –
